Here are results for five molecules from ChEMBL document CHEMBL3992505, “Optimization of substituted imidazobenzodiazepines as novel asthma treatments” (Eur J Med Chem, 2017).

The subject of series [1] is Liver. As to the kind of experiment: Metabolic stability in human liver microsomes assessed as compound remaining at 10 uM after 1 hr by LC-MS/MS analysis. The class given is ADME, microsome. The gist of the method: (§1)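 Compound stability was measured in human or mouse liver microsomes as percent remaining after 1 h. Data came from two independent experiments, each run in triplicate.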

Series [2] has as its system Liver. As to the kind of experiment: Metabolic stability in mouse liver microsomes assessed as compound remaining at 10 uM after 1 hr by LC-MS/MS analysis. The class given is ADME, microsome. The gist of the method: as §1
Background: Microsomes from liver hold many membrane-bound enzymes, among them those of drug oxidation.

The nature of series [3]: Half life in human liver microsomes at 10 uM by LC-MS/MS analysis. It is filed as ADME, microsome.
Series [4] in a line: Half life in mouse liver microsomes at 10 uM by LC-MS/MS analysis. The settings on record: liver microsomes. It is filed as ADME, microsome.
Series [5] can be described thus: Cytotoxicity in HEK293 cells after 48 hrs by Cell-titer Glo reagent based assay. The settings on record: human, read-out: LD50. The gist of the method:
(§2)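 Cells (HEK293, HepG2 or BEAS2B) exposed to compounds at a range of concentrations for 48 h; viability read by Cell-Titer Glo luminescence. Normalized to DMSO (negative) and 3-dibutylamino-1-(4-hexyl-phenyl)-propan-1-one at 150 μM final in DMSO (positive).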

Series [6] in a line: Cytotoxicity in human HepG2 cells after 48 hrs by Cell-titer Glo reagent based assay. Particulars: read-out: LD50. In outline:
as §2

Series [7] is described as follows: Cytotoxicity in human BEAS2B cells after 48 hrs by Cell-titer Glo reagent based assay. Also noted: species or system BEAS-2B. Particulars: read-out: LD50. In outline:
as §2

Another series has as its system Mus musculus. As to the kind of experiment: Neurotoxicity in Swiss Webster mouse assessed as induction of senorimotor impairment at 15 mg/kg administered 10 mins prior to testing and measured for 3 mins at 10 to 60 mins after drug administration by rotarod method. Particulars: in vivo. The class given is toxicity, organism-based.
A short description of series [8]: Solubility of the compound in PBS/1% DMSO at 10 uM. It is filed as physicochemical. The settings on record: buffer. In outline:
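Solubility was judged at 10 μM in PBS containing 1% DMSO.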

The nature of series [9]: Solubility of the compound in 50% PBS/40% propylene glycol/10% DMSO at 10 uM. It is filed as physicochemical. The settings on record: buffer.

Structures are written as SMILES.

As for `COc1ccc2c(c1)C(=O)N1CCC[C@H]1c1c(C(=O)OC(C)(C)C)ncn1-2`, the Stability in the series on Liver [1] is 92.1%; in the series on Liver [2], 16.2%. Besides, the results for the half-life at 10 µM in series [3] and in [4] were 11.9 h and 0.402 h, respectively. Moreover, the CC50 at 48 h was over 100 µM in series [5], over 400 µM in series [6] and over 200 µM in [7]. In addition, the Activity result in the series on Mus musculus is “Toxic”.

In the case of `CCSC(=O)c1ncn2c1[C@@H]1CCCN1C(=O)c1cc(OC)ccc1-2`, the solubility result in [8] and in [9] was “Insoluble” throughout. In addition, the CC50 at 48 h in series [5], in [6] and in series [7] was over 100 µM throughout.

Turning to `[2H]C([2H])([2H])Oc1ccc2c(c1)C(=O)N1CCC[C@H]1c1c(C(=O)SCC)ncn1-2`, the solubility result in [8] and in series [9] was “Insoluble” in each case. Besides, the CC50 at 48 h in series [5], in series [6] and in series [7] was over 100 µM in each case.

Regarding `COc1ccc2c(c1)C(=O)N1CCC[C@H]1c1c(C(=O)SC(C)(C)C)ncn1-2`, the solubility entry in series [8] and in [9] was “Insoluble” in each case. Also, the CC50 at 48 h is 18.8 µM in series [5], over 100 µM in series [6] and over 100 µM in [7].

Consider `COc1ccc2c(c1)C(=O)N1CCC[C@H]1c1c(C(=O)OC(C(F)(F)F)C(F)(F)F)ncn1-2`, for which the solubility entry in [8] and in series [9] was “Insoluble” throughout. Further, the CC50 at 48 h in series [5] was over 200 µM; in series [6], over 400 µM; in series [7], over 400 µM.
